Data reported in ChEMBL document CHEMBL4266020, “Design, Synthesis, and Antifibrosis Activity in Liver of Nonsecosteroidal Vitamin D Receptor Agonists with Phenyl-pyrrolyl Pentane Skeleton” (J Med Chem, 2018).
Each block holds one molecule with its values, some of them ahead of it. Calls of active or inactive are those of the source. The calls are words filed in the database; no cut-off is given here.

Assays:
[1] = target: T1, Vitamin D3 receptor (Homo sapiens) (UniProt P11473); test: Binding affinity to VDR ligand binding domain (unknown origin) at 100 nM by fluorescence polarization assay relative to 1,25(OH)2D3
T1 sequence (whole entry): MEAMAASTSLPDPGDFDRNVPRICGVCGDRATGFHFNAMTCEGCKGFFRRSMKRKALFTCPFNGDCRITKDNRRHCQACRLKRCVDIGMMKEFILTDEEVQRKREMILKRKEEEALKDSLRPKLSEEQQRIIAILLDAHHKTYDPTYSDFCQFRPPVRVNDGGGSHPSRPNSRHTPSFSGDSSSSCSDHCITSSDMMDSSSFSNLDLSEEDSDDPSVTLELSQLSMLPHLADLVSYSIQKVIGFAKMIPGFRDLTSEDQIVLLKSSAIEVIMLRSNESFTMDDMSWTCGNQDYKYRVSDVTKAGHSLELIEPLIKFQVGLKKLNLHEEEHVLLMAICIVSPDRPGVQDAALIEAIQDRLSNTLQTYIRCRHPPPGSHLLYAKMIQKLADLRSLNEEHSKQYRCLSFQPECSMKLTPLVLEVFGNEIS

[2] = target: T1, Vitamin D3 receptor (Homo sapiens); test: Agonist activity at VDR in human LX2 cells assessed as inhibition of TGFbeta1-induced collagen-1 synthesis at 100 nM after 24 hrs by ELISA relative to 1,25(OH)2D3
Mus musculus [3] = test: Antifibrotic activity in C57BL/6J mouse model of CCl4-induced liver fibrosis assessed as reduction in hydroxyproline levels in liver at 20 ug/kg, po administered 5 times a week via gavage measured at 72 hrs post final CCl4 injection; assay type: functional, organism-based
Method in brief: (§1)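 Same CCl4 mouse model (n=5; 0.5 mL/kg IP in corn oil, 3×/week for 4 weeks; 20 µg/kg oral gavage 5×/week from day 20; sacrifice 72 h after last CCl4). Livers fixed in 4% paraformaldehyde for 24 h, paraffin-embedded, and cut into 5 µm sections. Sections stained with H&E (×100) or Masson's trichrome (×200). Hydroxyproline measured by kit.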

Mus musculus [4] = test: Hepatoprotective activity against CCL4-induced liver damage in C57BL/6J mouse assessed as reduction in serum AST levels at 20 ug/kg, po administered 5 times a week via gavage measured at 72 hrs post final CCl4 injection; assay type: functional, organism-based
Method in brief: (§2)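 Same CCl4 mouse model (n=5; 0.5 mL/kg IP, 3×/week for 4 weeks; 20 µg/kg gavage 5×/week from day 20; sacrifice 72 h after last CCl4). Serum obtained by centrifugation at 3000 rpm for 15 min at 4°C. ALT, AST, TBA and calcium measured with commercial kits. Mean ± SD.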

Mus musculus [5] = test: Hepatoprotective activity against CCL4-induced liver damage in C57BL/6J mouse assessed as reduction in serum ALT levels at 20 ug/kg, po administered 5 times a week via gavage measured at 72 hrs post final CCl4 injection; assay type: functional, organism-based
Method in brief: as §2

Mus musculus [6] = test: Hepatoprotective activity against CCL4-induced liver damage in C57BL/6J mouse assessed as reduction in serum TBA levels at 20 ug/kg, po administered 5 times a week via gavage measured at 72 hrs post final CCl4 injection; assay type: functional, organism-based
Method in brief: as §2

[7] = target: T1, Vitamin D3 receptor (Homo sapiens); test: Transactivation of VDR (unknown origin) expressed in HEK293 cells co-transfected with human RXRalpha after 24 hrs by dual luciferase reporter gene assay; assay type: cell-based
Method in brief: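 HEK293 cells at 85-90% confluence transfected per well with 140 ng TK-SPP×3-Luc reporter, 20 ng pCMX-Renilla, 30 ng pENTER-CMV-hRXRα and 100 ng pCMX-VDR. Compounds added 8 h after transfection. Dual-luciferase assay run 24 h later, firefly normalized to Renilla, three experiments.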

[8] = target: T1, Vitamin D3 receptor (Homo sapiens); test: Transactivation of VDR in human LX2 cells assessed as inhibition of TGFbeta1-induced alpha-SMA protein levels at 100 nM after 24 hrs by Western blot analysis; assay type: cell-based
Method in brief: (§3)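 LX-2 cells cultured 24 h with 100 nM compound in TGFβ1-treated cells. Proteins separated on 10% SDS-PAGE, transferred to PVDF, and α-SMA or collagen I bands detected by infrared scanning.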

[9] = target: T1, Vitamin D3 receptor (Homo sapiens); test: Transactivation of VDR in human LX2 cells assessed as inhibition of TGFbeta1-induced collagen 1 protein levels at 100 nM after 24 hrs by Western blot analysis; assay type: cell-based
Method in brief: as §3

[10] = Oral bioavailability in Sprague-Dawley rat at 20 mg/kg by HPLC analysis; assay type: ADME, organism-based; conditions: in vivo
[11] = Half life in Sprague-Dawley rat at 20 mg/kg, po by HPLC analysis; assay type: ADME, organism-based; conditions: in vivo
[12] = target: T1, Vitamin D3 receptor (Homo sapiens); test: Transactivation of VDR in human LX2 cells assessed as inhibition of TGFbeta1-induced ACTA2 mRNA expression at 100 nM after 24 hrs by Q-PCR analysis; assay type: cell-based
Method in brief: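 LX-2 cells cultured with 100 nM compound for 24 h. ACTA2 mRNA measured by SYBR Green Q-PCR, normalized to U36B4 (human internal control).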

Mus musculus [13] = test: Antifibrotic activity in C57BL/6J mouse model of CCl4-induced liver fibrosis assessed as decrease in alpha-SMA expression in liver at 20 ug/kg, po administered 5 times a week via gavage measured at 72 hrs post final CCl4 injection by Q-PCR analysis; assay type: functional, organism-based
Mus musculus [14] = test: Antifibrotic activity in C57BL/6J mouse model of CCl4-induced liver fibrosis assessed as decrease in alpha-SMA expression in liver at 20 ug/kg, po administered 5 times a week via gavage measured at 72 hrs post final CCl4 injection by IHC-staining based assay; assay type: functional, organism-based
Mus musculus [15] = test: Antifibrotic activity in C57BL/6J mouse model of CCl4-induced liver fibrosis assessed as increase in CYP24A1 expression in liver at 20 ug/kg, po administered 5 times a week via gavage measured at 72 hrs post final CCl4 injection by Q-PCR analysis; assay type: functional, organism-based
Mus musculus [16] = test: Antifibrotic activity in C57BL/6J mouse model of CCl4-induced liver fibrosis assessed as reduction in collagen accumulation in liver at 20 ug/kg, po administered 5 times a week via gavage measured at 72 hrs post final CCl4 injection by hematoxylin-eosin staining based assay; assay type: functional, organism-based
Method in brief: as §1

Mus musculus [17] = test: Antifibrotic activity in C57BL6/J mouse model of CCl4-induced liver fibrosis assessed as reduction in collagen accumulation in liver at 20 ug/kg, po administered 5 times a week via gavage measured at 72 hrs post final CCl4 injection by Masson's trichrome-staining based assay; assay type: functional, organism-based; conditions: C57BL/6J
Method in brief: as §1

Mus musculus [18] = test: Antifibrotic activity in C57BL/6J mouse model of CCl4-induced liver fibrosis assessed as reduction in COL1A1 mRNA expression in liver at 20 ug/kg, po administered 5 times a week via gavage measured at 72 hrs post final CCl4 injection by Q-PCR analysis; assay type: functional, organism-based
Mus musculus [19] = test: Induction of serum calcium levels in CCL4-induced C57BL/6J mouse liver damage model at 20 ug/kg, po administered 5 times a week via gavage measured at 72 hrs post final CCl4 injection; assay type: organism-based; conditions: in vivo, 0.02 mg/kg
Method in brief: as §2

Homo sapiens [20] = species: Homo sapiens; test: Inhibition of TGFbeta1-mediated collagen-1 activation in human LX2 cells at 100 nM after 24 hrs in presence of VDR siRNA by Western blot analysis; assay type: functional, cell-based
Method in brief: (§4)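 LX-2 cells transfected with VDR-directed or scrambled siRNA (50 nM, Lipofectamine 2000), cultured 24 h, then treated 24 h with 100 nM compound, TGFβ1 (1 ng/mL), or both. VDR, α-SMA and collagen I measured by western blot (10% SDS-PAGE, PVDF).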

Homo sapiens [21] = species: Homo sapiens; test: Inhibition of TGFbeta1-mediated alphaSMA expression in human LX2 cells at 100 nM after 24 hrs in presence of VDR siRNA by Western blot analysis; assay type: functional, cell-based
Method in brief: as §4

[22] = target: T1, Vitamin D3 receptor (Homo sapiens); test: Agonist activity at VDR in human LX2 cells assessed as upregulation of TGFbeta1-induced CYP24A1 mRNA expression after 24 hrs by Q-PCR method; assay type: cell-based
Mus musculus [23] = test: Effect on Trpv6 mRNA expression in CCL4-induced C57BL/6J mouse liver damage model at 20 ug/kg, po via gavage measured on day 3 and 7 by Q-PCR analysis; assay type: ADME, organism-based; conditions: in vivo, 0.02 mg/kg

SMILES: CCn1cc(C(CC)(CC)c2ccc(OCC(O)CO)c(C)c2)cc1C(=O)NCC(F)(F)F (stereo unspecified)
Activity [7]: Dose-dependent effect
inhibition [8]: Active
inhibition [9]: Active
Activity [1]: 39%
collagen-1 synthesis inhibition relative to 1,25(OH)2D3 (%) [2]: 133%

SMILES: CCn1cc(C(CC)(CC)c2ccc(OCCCCC(=O)O)c(C)c2)cc1C(=O)NCC(C)(C)O
Activity [1]: 30%
collagen-1 synthesis inhibition relative to 1,25(OH)2D3 (%) [2]: 90%

SMILES: CCn1cc(C(CC)(CC)c2ccc(OCCCC(=O)O)c(C)c2)cc1C(=O)NCC(C)(C)O
Activity [1]: 32%
collagen-1 synthesis inhibition relative to 1,25(OH)2D3 (%) [2]: 112%

SMILES: CCn1c(C(=O)NCC(C)(C)C)ccc1C(CC)(CC)c1ccc(OCC(O)CO)c(C)c1 (stereo unspecified)
Activity [7]: Dose-dependent effect
inhibition [12]: inactive
Activity [1]: 45%

SMILES: CCn1cc(C(CC)(CC)c2ccc(OCC(O)CO)c(C)c2)cc1C(=O)NCC(C)(C)C (stereo unspecified)
Activity [1]: 31%
collagen-1 synthesis inhibition relative to 1,25(OH)2D3 (%) [2]: 119%

SMILES: CCn1cc(C(CC)(CC)c2ccc(OC(=O)CCN)c(C)c2)cc1C(=O)NCC(C)(C)O
Activity [1]: 22%
collagen-1 synthesis inhibition relative to 1,25(OH)2D3 (%) [2]: 66%

SMILES: CCCCCNC(=O)c1cc(C(CC)(CC)c2ccc(OCC(O)CO)c(C)c2)cn1CC (stereo unspecified)
Activity [1]: 16%
collagen-1 synthesis inhibition relative to 1,25(OH)2D3 (%) [2]: 51%

SMILES: CCn1cc(C(CC)(CC)c2ccc(OC(=O)CCC(=O)O)c(C)c2)cc1C(=O)NCC(C)(C)O
Activity [1]: 30%
collagen-1 synthesis inhibition relative to 1,25(OH)2D3 (%) [2]: 80%

SMILES: CCCCCNC(=O)c1ccc(C(CC)(CC)c2ccc(OCC(O)CO)c(C)c2)n1CC (stereo unspecified)
Activity [1]: 21%
collagen-1 synthesis inhibition relative to 1,25(OH)2D3 (%) [2]: 70%

SMILES: CCn1c(C(=O)NCC(F)(F)F)ccc1C(CC)(CC)c1ccc(OCC(O)CO)c(C)c1 (stereo unspecified)
Activity [1]: 37%
collagen-1 synthesis inhibition relative to 1,25(OH)2D3 (%) [2]: 135%

The next lines start with results.

Activity [1]: 20%
collagen-1 synthesis inhibition relative to 1,25(OH)2D3 (%) [2]: 73%
SMILES: CCn1cc(C(CC)(CC)c2ccc(OC(=O)[C@H](C)N)c(C)c2)cc1C(=O)NCC(C)(C)O

Activity [1]: 93%
collagen-1 synthesis inhibition relative to 1,25(OH)2D3 (%) [2]: 95%
SMILES: C=C1/C(=C\C=C2/CCC[C@]3(C)[C@@H]([C@H](C)/C=C/[C@@H](O)C4CC4)CC[C@@H]23)C[C@@H](O)C[C@@H]1O
Activity (Mus musculus [3]): Active
Activity (Mus musculus [4]): Active
Activity (Mus musculus [5]): Active
Activity (Mus musculus [6]): Active

bioavailability [10]: 30.8%
half-life [11]: 7.55 h
SMILES: C=C1/C(=C\C=C2/CCC[C@]3(C)[C@@H]([C@H](C)CCCC(C)(C)O)CC[C@@H]23)C[C@@H](O)C[C@@H]1O [CALCITRIOL]
Activity (Mus musculus [3]): Active
Activity (Mus musculus [4]): Active
Activity (Mus musculus [5]): Active
Activity (Mus musculus [6]): Active

Activity [1]: 27%
collagen-1 synthesis inhibition relative to 1,25(OH)2D3 (%) [2]: 71%
SMILES: CCn1c(C(=O)NCC2CC2)ccc1C(CC)(CC)c1ccc(OCC(O)CO)c(C)c1 (stereo unspecified)

Activity [7]: Dose-dependent effect
inhibition [12]: inactive
Activity [1]: 43%
collagen-1 synthesis inhibition relative to 1,25(OH)2D3 (%) [2]: 150%
SMILES: CCn1c(C(=O)NCC(C)(C)O)ccc1C(CC)(CC)c1ccc(OCC(O)CO)c(C)c1 (stereo unspecified)

Activity [7]: Dose-dependent effect
inhibition [8]: Active
inhibition [9]: Active
inhibition [12]: Active
bioavailability [10]: 29.3%
half-life [11]: 6.57 h
Activity [22]: Active
Activity [1]: 62%
SMILES: CCn1cc(C(CC)(CC)c2ccc(OCC(O)CO)c(C)c2)cc1C(=O)NCC(C)(C)O (stereo unspecified)
Activity (Mus musculus [13]): Active
Activity (Mus musculus [14]): Active
Activity (Mus musculus [15]): Active
Activity (Mus musculus [16]): Active
Activity (Mus musculus [17]): Active
Activity (Mus musculus [3]): Active
Activity (Mus musculus [18]): Active
Activity (Mus musculus [4]): Active
Activity (Mus musculus [5]): Active
Activity (Mus musculus [6]): Active
Activity (Mus musculus [19]): Non-Toxic
inhibition (Homo sapiens [20]): inactive
inhibition (Homo sapiens [21]): inactive
Activity (Mus musculus [23]): Non-Toxic
